# PHOSPHO1 block = PubChem AID 1565 | Phosphoethanolamine/phosphocholine phosphatase (Homo sapiens), Q8TCT1 | recombinant PHOSPHO1, absorbance phosphatase assay | inhibition, % at 13.3 µM | 290,000 compounds, 1.1% hits; in the data active means inhibition above about 60%
# Target sequence (Q8TCT1 whole entry, looked up): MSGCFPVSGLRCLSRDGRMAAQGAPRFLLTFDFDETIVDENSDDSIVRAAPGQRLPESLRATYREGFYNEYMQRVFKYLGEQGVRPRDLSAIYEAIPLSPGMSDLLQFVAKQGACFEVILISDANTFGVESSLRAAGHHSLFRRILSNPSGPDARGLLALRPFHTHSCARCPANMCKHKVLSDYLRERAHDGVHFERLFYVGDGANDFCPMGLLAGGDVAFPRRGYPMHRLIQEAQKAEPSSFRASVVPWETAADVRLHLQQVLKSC
# KCNK9 inh = KCNK9 potassium channel inhibitors, primary screen, HEK293 cells, thallium flux | Potassium channel subfamily K member 9 (Homo sapiens), Q9NPC2 | FluxOR thallium flux fluorescence; hits give low values | B-score at 10 µM | 310,000 compounds, 1.2% hits | AID 488922, 2010;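 active means ratio B-score over 3 SD below the library mean, with starting fluorescence within 5 SD of its mean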;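 further: negative B-score means less thallium flux so channel inhibition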
# KCNK3 inh = human KCNK3 channel inhibitors, primary screen, CHO cells, FluxOR thallium flux, B-score; Potassium channel subfamily K member 3 (Homo sapiens), O14649; FluxOR fluorescence; hits give low values; B-score at 10 µM; 340,000 compounds, 0.84% hits;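 active means B-score under library mean minus 4 SD, starting fluorescence ratio at most library mean plus 5 SD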;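 further: more negative B-score means stronger inhibition of thallium flux through KCNK3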
# KCNQ1 block = inhibitors of human KCNQ1 channel, primary screen, cell-based, thallium flux, high-throughput. CHO-K1 KCNQ1, FluxOR thallium flux fluorescence; hits give high values. 310,000 compounds, 1.3% hits. AID 2642, 2010. B-score at 10 µM;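 active means compounds whose thallium flux B-score, printed positive for inhibition, exceeds three library SD while starting fluorescence stays within three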;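 further: channel opened by potassium depolarization with thallium stimulus after 20 min compound exposure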
# KCNQ1 pot = potentiators or activators of KCNQ1 channel, primary screen, cell-based, thallium flux, high-throughput | Potassium voltage-gated channel subfamily KQT member 1 (Homo sapiens), P51787 | CHO-K1 KCNQ1, thallium flux FluxOR fluorescence; hits give high values | B-score at 10 µM | 310,000 compounds, 0.35% hits;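 active means fluorescence ratio B-score, a plate-corrected score, at least three library SD, with initial intensity B-score within 5 SD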
#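 Schedule – 37 °C overnight plating, 90-min dark dye load, 20-min compound pretreatment · System – stable KCNQ1 CHO-K1 line · Probe or stimulus – thallium- and potassium-containing depolarizing buffer · Measured by – kinetic FluxOR fluorescence, 10 s baseline plus 110 s post-stimulus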
# hERG protect = hERG rescue from dofetilide block, primary screen, cell-based, CHO-hERG, FluxOR thallium flux, dofetilide IC70 | AID 1511, 2009 | activation (rescue from dofetilide block), less the hit threshold, % at 10 µM | Voltage-gated inwardly rectifying potassium channel KCNH2 (Homo sapiens), Q12809 | dofetilide IC70 present | 310,000 compounds, 0.51% hits;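 active means activation above the mean of controls blocked by dofetilide plus 5 SD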;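 further: thallium influx through hERG after potassium depolarization seen as dye fluorescence rise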
# Active calls of the source: *; i = inactive; / = no result shown. This is a sample that favours compounds with a hit; in the whole collection about 4% have one here.
SMILES,PHOSPHO1 block,KCNK9 inh,KCNK3 inh,KCNQ1 block,KCNQ1 pot,hERG protect
CCCCC(C(=O)NC1CCCC1)N(Cc1ccccc1)C(=O)c1snc(C(N)=O)c1N (centres undefined),14,i,i,10*,i,-12
O=C(O)c1ccc(NS(=O)(=O)c2ccc(N3CCCC3)c([N+](=O)[O-])c2)cc1,10,i,i,i,i,-7
COc1ccc(/C=N/Nc2ccccc2C(=O)O)cc1Cn1cc([N+](=O)[O-])cn1,60*,i,i,i,i,-11
CCOC(=O)c1c(-c2ccccc2)csc1NC(=O)C1CCCO1 (centres undefined),72*,i,i,i,i,-1
Cc1ccc(-c2cc(-c3ccccc3)c3c(N)c(S(C)(=O)=O)sc3n2)cc1,82*,i,i,i,i,-11
COc1ccc(-c2c(-c3ccc(OCC(=O)NN)cc3O)n[nH]c2C(F)(F)F)cc1,0,i,i,i,i,-10
C=CCN(CC=C)C(=S)NC(=O)/C=C/c1ccc(OC)cc1,0,i,i,i,i,12*
O=C(N/N=C/c1c[nH]c2ccc(Br)cc12)c1ccccn1,9,i,i,i,i,-7
O=C(CCCc1nc2ccccc2s1)Nc1nccs1,92*,i,i,i,i,-12
CC1CCCN(CCCNC(=O)c2ccc(N3CCCC3=O)cc2)C1 (centres undefined),36,i,i,i,i,-5
C[n+]1c(/C=C/c2ccc(O)cc2)ccc2ccccc21,22,i,i,i,i,-11
S=c1[nH]nc(-c2ccco2)n1/N=C/C=C/c1ccco1,69*,i,i,i,i,-16
O=c1ccc(N=Nc2ccccc2)ccc1O,-17,i,i,i,79*,49*
O=S(=O)(c1ccc2oc(=S)[nH]c2c1)N1CCCCC1,32,i,i,i,i,-6
COc1ccc(NC(=O)c2cc(-c3ccc(OC)c(OC)c3)nc3ccccc23)c(OC)c1,27,i,i,i,i,-4
C[C@H](CO)N1C[C@H](C)[C@@H](CN(C)Cc2ccccc2)Oc2c(NC(=O)Cc3ccccc3)cccc2C1=O,/,/,i,/,/,/
CCOC(=O)C(C(=O)OCC)C(C(=O)OCC)N1CCOCC1 (centres undefined),17,i,i,i,10*,-5
COc1cccc(CNS(=O)(=O)c2c(C)nc3scc(C)n3c2=O)c1,7,i,i,i,i,-1
Cc1ccc(NC(=O)CSc2nncn2-c2ccccn2)cc1Cl,39,i,i,i,i,-11
COc1cccc(CN(C(=O)Cc2c[nH]c3ccccc23)C(C(=O)NC2CCCCC2)c2cccs2)c1 (centres undefined),58,i,i,7*,i,-14
C/C=C/Cn1c(SCc2ccccc2)nc2c1c(=O)[nH]c(=O)n2C,29,i,i,i,i,-4
CN(CC(=O)Nc1ccccc1Cl)CC(=O)Nc1c(F)cccc1F,-22,i,i,i,i,5.2*
Cn1nc([N+](=O)[O-])c(C(C#N)c2nc3ccccc3n2C)c(Cl)c1=O (centres undefined),12,i,i,6*,i,-11
CC1=C(C(=O)N2CCOCC2)C(c2c(C)cc(C)cc2C)NC(=S)N1 (centres undefined),-24,i,i,i,i,-11
CCOc1ccccc1C(=O)NCC(=O)OCCCOC(=O)CNC(=O)c1ccccc1OCC,/,i,i,i,i,-20
SMILES,PHOSPHO1 block,KCNK9 inh,KCNK3 inh,KCNQ1 block,KCNQ1 pot,hERG protect
CC(C)(C)OC(=O)N1CCC(CNC(=O)c2cccs2)CC1,3,i,i,i,i,-2
CC(=O)C(Sc1ccc2nnc(-c3ccc(F)cc3)n2n1)C(C)=O,89*,i,i,i,i,-9
O=C(NC(=S)N(CCCCO)C1CCCCC1)c1sc2ccccc2c1Cl,-7,i,i,i,31*,18*
O=C(NCCCl)Nc1ccccc1OCCOc1ccccc1NC(=O)NCCCl,19,-7*,i,i,i,-9
Nc1nc(N)nc(-c2ccc(Oc3ccccc3)cc2)n1,11,i,i,i,i,1
COc1ccc([N+](=O)[O-])cc1N(CC(O)CN(CC(C)C)CC(C)C)S(=O)(=O)c1ccccc1 (centres undefined),-17,-6.7*,i,i,i,-8
COc1ccc(NC(=O)CSCC(=O)Nc2ccc(S(=O)(=O)N3CCCCC3)cc2)cc1,34,i,i,i,i,-8
C/C(=N/NC(=O)CSc1nc2ccccc2s1)c1ccncc1,45,i,i,i,i,-11
O=C(CCS(=O)(=O)c1cccs1)N1CCCC1,64*,i,i,i,i,-4
CNC(=O)c1sc(N2N=C3/C(=C\c4ccccc4)CCCC3C2c2ccccc2)nc1C (centres undefined),/,/,i,/,/,/
Cc1cc(C)c(C)c(C(=O)CSc2nnc(C)c(=O)[nH]2)c1C,89*,/,/,/,/,/
O=C(O/N=C/c1cccc([N+](=O)[O-])c1)C1CC1,0,i,i,i,i,-2
CCOC(=O)c1c(N2C(=O)Nc3ccccc3N2O)n[nH]c1-c1cccc(Cl)c1,-15,i,i,i,36*,11*
O=C(Nc1ccc(OCc2ccccc2)cc1)Nc1cccnc1,/,i,i,i,i,-4
COC(=O)CCNC(=O)Cn1cnc2sc3c(c2c1=O)CCCC3,-8,i,i,i,i,-7
c1ccc(OCc2nnc3sc(-c4cccs4)nn23)cc1,61*,i,i,i,i,-4
CC1CN(C(=O)CCn2c(=O)oc3ccccc32)CC(C)O1 (centres undefined),13,i,-9*,i,i,-18
Cc1cccc(C(=O)Nc2ccc(S(=O)(=O)N3CCOCC3)cc2)c1[N+](=O)[O-],46,i,i,i,i,-1
N#Cc1c(F)cccc1N1CCN(Cc2ccc3c(c2)OCO3)CC1,22,i,i,i,i,-9
